Measurements pooled from the literature.
Each line is one published result; the experiments were not run side by side.
MAP2K3: Dual specificity mitogen-activated protein kinase kinase 3 (MAP2K3, Homo sapiens, UniProt P46734)
BCHE: Cholinesterase (BCHE, Equus caballus, UniProt P81908)

| Compound | target | observed | action | technique | tested at | measurement | result |
| --- | --- | --- | --- | --- | --- | --- | --- |
| COc1ncccc1-c1cnn2ccc(N3CCN(C(=O)OC(C)C)CC3)nc12 | MAP2K3 | binding |  | competition with immobilised ligand | 1 µM | remaining binding | 80% |
| CCN(CC)CCCC[C@H](NC(=O)[C@H](CC(C)C)NC(=O)[C@H](C)NC(=O)[C@H](Cc1ccccc1)NC(=O)c1ccc(C(C)(C)C)cc1)C(=O)N[C@@H](CO)C(=O)OC | Transcription initiation factor TFIID subunit 1-like, BD2 (TAF1L, Homo sapiens, UniProt Q8IZX4) | thermal stability |  | DSF | 25 µM | ΔTm | 0.72 °C |
| COc1cc2c(cc1OC)C(=O)N(CC1CCN(Cc3ccsc3)CC1)C2 | BCHE | enzyme activity | inhibitor | Ellman | 1 µM | inhibition | -6.1% |
| Cn1cc(-c2cccc(N3CCc4c(sc5c4CC(C)(C)C5)C3=O)c2CO)cc(Nc2ccncn2)c1=O | MAP2K3 | enzyme activity | inhibitor |  | 1 µM | inhibition | 2% |
| COc1cc2c(cc1OC)C(=O)N(Cc1cnc3c(c1)OCCN3C)C2 | BCHE | enzyme activity | inhibitor | Ellman | 1 µM | inhibition | 13.6% |
| C#Cc1n[nH]c2c(-c3cn([C@@H](C)c4ccccn4)c(=O)[nH]c3=O)cc(F)cc12 | Serine/threonine-protein kinase Nek2 (NEK2, Homo sapiens, UniProt P51955) | enzyme activity | inhibitor |  | 0.1 µM | inhibition | 12% |
| Cc1nn(C)cc1-c1nc2c(N3CCN(Cc4ccc(Cl)cc4)CC3)c(Cl)cnc2[nH]1 | MAP2K3 | binding |  | competition with immobilised ligand | 1 µM | remaining binding | 100% |
| Nc1ncc(-c2nc(N3CCOCC3)nc(N3CCOCC3)n2)c(C(F)F)n1 | Mitogen-activated protein kinase kinase kinase 6 (MAP3K6, Homo sapiens, UniProt O95382) | binding |  | competition with immobilised ligand | 10 µM | remaining binding | 76% |
| COc1cccc(CN2CCC(CN3Cc4cc(OC)c(OC)cc4C3=O)CC2)n1 | BCHE | enzyme activity | inhibitor | Ellman | 1 µM | inhibition | -2% |
| Oc1ccc(-c2ncccc2-c2nc3ccccc3s2)cc1 | Prostaglandin G/H synthase 1 (PTGS1, Ovis aries, UniProt P05979) | enzyme activity | inhibitor | absorbance | 10 µM | inhibition | 12.5% |
